Test results taken from ChEMBL document CHEMBL3124890, “SAR studies on trisubstituted benzimidazoles as inhibitors of Mtb FtsZ for the development of novel antitubercular agents” (J Med Chem, 2013).
≈ marks a conversion by molar mass, not a printed value. Calls of active or inactive are those of the source. No cut-off for these calls is given here.

What was measured:
[1] = target: T1, Cell division protein FtsZ (Mycobacterium tuberculosis) (UniProt P9WN95); experiment: Inhibition of Mycobacterium tuberculosis FtsZ polymerization expressed in Escherichia coli BL21 (DE3) using GTP as substrate assessed as reduction in aggregate formation at 40 to 80 uM by transmission electron microscopy
T1 sequence (whole entry): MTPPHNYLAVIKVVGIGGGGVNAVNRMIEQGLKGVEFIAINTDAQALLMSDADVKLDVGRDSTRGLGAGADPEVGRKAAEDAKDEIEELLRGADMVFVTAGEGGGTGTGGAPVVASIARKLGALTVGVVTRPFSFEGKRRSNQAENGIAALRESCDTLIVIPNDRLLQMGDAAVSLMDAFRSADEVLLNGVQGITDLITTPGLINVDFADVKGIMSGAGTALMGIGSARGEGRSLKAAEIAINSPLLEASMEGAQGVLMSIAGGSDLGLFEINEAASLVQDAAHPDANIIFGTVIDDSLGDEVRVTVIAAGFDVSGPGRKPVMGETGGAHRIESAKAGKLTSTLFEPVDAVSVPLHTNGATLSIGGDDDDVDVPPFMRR
Procedure, shortened: (§1)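 His-tagged Mtb FtsZ (pET15b, BL21(DE3), Ni-NTA purified) at 5 µM in 50 mM MES, 5 mM MgCl₂, 100 mM KCl, pH 6.5 was preincubated 15 min on ice with 40 or 80 µM compound (ethanol stock). GTP was added to 25 µM and samples were held at 37 °C for 30 min, then diluted 2×, stained with 1% uranyl acetate, and imaged by TEM.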

[2] = target: T1, Cell division protein FtsZ (Mycobacterium tuberculosis); experiment: Inhibition of Mycobacterium tuberculosis FtsZ polymerization expressed in Escherichia coli BL21 (DE3) using GTP as substrate assessed as disassembly of FtsZ at 40 to 80 uM by transmission electron microscopy
Procedure, shortened: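 His-tagged Mtb FtsZ (pET15b, BL21(DE3), Ni-NTA purified, Bradford-quantified) at 5 µM in 50 mM MES, 5 mM MgCl₂, 100 mM KCl, pH 6.5 was polymerized with 25 µM GTP at 37 °C for 30 min. Compound (40 or 80 µM, ethanol stock) was then added for 5 min more. Samples were diluted 2×, negatively stained with 1% uranyl acetate, and imaged by TEM.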

[3] = system: Mycobacterium tuberculosis; experiment: […]; format: functional
Procedure, shortened: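 Strains were grown at 37 °C in 7H9 Middlebrook broth with 10% OADC, 0.05% Tween and 0.2% glycerol. Compounds were dissolved in DMSO and serially diluted 2-fold, then bacteria were added. Plates were incubated 6 days at 37 °C, then 24 h more with Alamar Blue. MIC was the lowest concentration (μg/mL) that prevented the colour change. Run in triplicate.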

[4] = target: T1, Cell division protein FtsZ (Mycobacterium tuberculosis); experiment: Inhibition of Mycobacterium tuberculosis FtsZ polymerization expressed in Escherichia coli BL21 (DE3) using GTP as substrate by spectrofluorimetric analysis
Vero = experiment: Cytotoxicity against Vero cells after 3 days by Alamar Blue assay; format: cell-based; conditions: Chlorocebus sabaeus, 72 h
Procedure, shortened: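 Vero (African green monkey kidney epithelial) cells were grown without CO₂ in L15 with antibiotics and heat-inactivated calf serum. Cells in medium with 2X Alamar Blue were added at 1.3×10^4 cells/well to 2-fold serial drug dilutions. Plates were incubated 3 days at 37 °C, and IC50 was calculated per the manufacturer's directions.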

[5] = target: T1, Cell division protein FtsZ (Mycobacterium tuberculosis); experiment: Inhibition of Mycobacterium tuberculosis FtsZ polymerization expressed in Escherichia coli BL21 (DE3) using GTP as substrate assessed as reduction in density and population of FtsZ polymers at 40 to 80 uM by transmission electron microscopy; procedure, shortened: as §1
[6] = target: T1, Cell division protein FtsZ (Mycobacterium tuberculosis); experiment: Inhibition of Mycobacterium tuberculosis FtsZ polymerization expressed in Escherichia coli BL21 (DE3) using GTP as substrate assessed as reduction in protofilaments at 40 to 80 uM by transmission electron microscopy; procedure, shortened: as §1

SMILES | inhibition [1] | inhibition [2] | MIC ([3]; H37Rv, 144 h) [µg/mL] | MIC ([3]; W210, 144 h) [µg/mL] | inhibition [4] | IC50 (Vero) [µg/mL] | inhibition [5] | inhibition [6]
CCCCOC(=O)Nc1cc2nc(C3CCCCC3)[nH]c2cc1N(C)C | Active | Active | 0.06 (≈ 0.167 µM) | 0.06 (≈ 0.167 µM) | Dose-dependent effect | > 100 | Active | Active
CCc1ccc(C(=O)Nc2cc3nc(C4CCCCC4)[nH]c3cc2N(C)C)cc1 |  |  | 0.16 (≈ 0.41 µM) | 0.16 (≈ 0.41 µM) | Dose-dependent effect | > 100 |  | 
CN(C)c1cc2[nH]c(C3CCCCC3)nc2cc1NC(=O)OCC(F)(F)F |  |  | 0.63 (≈ 1.64 µM) |  | Dose-dependent effect | > 100 |  | 
CCN(CC)c1cc2[nH]c(C3CCCCC3)nc2cc1NC(=O)c1cccc(Br)c1 |  |  | > 100 |  |  | > 100 |  | 
CCCN(CCC)c1cc2[nH]c(C3CCCCC3)nc2cc1NC(=O)c1ccccc1 |  |  | > 100 |  |  | > 100 |  | 
Cc1ccc(C(=O)Nc2cc3nc(C4CCCCC4)[nH]c3cc2N(C)C)cc1 |  |  | 0.31 (≈ 0.823 µM) |  |  | > 100 |  | 
